What is called IC50 is the midpoint of a concentration-inhibition curve.

Active and inactive are the calls of the source. The rule behind the calls is not given here.

Data set [1] concerns HepG2. The data set is described as follows: Antiproliferative activity against human HepG2 cells assessed as reduction in cell viability after 48 hrs by MTT assay. The data set is classed as functional, cell-based. Particulars: HepG2, 48 h. In outline:
(§1)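 Cell lines grown at 37 °C in 5% CO2: A2780, A549, HL7702 and PC3 in RPMI 1640; HT29 in McCoy's 5A; HepG2 and PANC-1 in DMEM; all media with 10% FBS and penicillin/streptomycin. Cells seeded and left overnight, then exposed to compound for 48 h. MTT (5 mg/mL solution) added for 4 h at 37 °C, formazan dissolved in DMSO, absorbance read at 570 nm. IC50 taken from viability; run in triplicate.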
For orientation: Tetrazolium assays rely on reduction of a dye to a coloured formazan, in cell work by metabolically active cells.

The subject of data set [2] is L02. The experiment in a line: Antiproliferative activity against human L02 cells assessed as reduction in cell viability after 48 hrs by MTT assay. To be noted: L02, 48 h. The data set is classed as cell-based. In outline:
as §1

Data set [3] relates to A549. The experiment in a line: Antiproliferative activity against human A549 cells assessed as reduction in cell viability after 48 hrs by MTT assay. The data set is classed as functional, cell-based. To be noted: A549, 48 h. An outline of the steps: as §1
Data set [4] has as its system PC-3. The experiment in a line: Antiproliferative activity against human PC-3 cells assessed as reduction in cell viability after 48 hrs by MTT assay. The data set is classed as functional, cell-based. Particulars: PC-3, 48 h. In outline: as §1
Data set [5] concerns HT-29. The experiment in a line: Antiproliferative activity against human HT29 cells assessed as reduction in cell viability after 48 hrs by MTT assay. The data set is classed as functional, cell-based. Particulars: HT-29, 48 h. In outline: as §1
For data set [6], the system named is PANC-1. The experiment in a line: Antiproliferative activity against human PANC1 cells assessed as reduction in cell viability after 48 hrs by MTT assay. The data set is classed as functional, cell-based. To be noted: PANC-1, 48 h. In outline:
as §1

The test system of data set [7] is HepG2. The data set is described as follows: Induction of morphological changes in human HepG2 cells assessed as accumulation of cytoplasmic vacuoles at 4 uM after 24 hrs by optical microscopic method. The data set is classed as functional, cell-based. An outline of the steps:
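Cells grown at 37 °C, 5% CO2 in media with 10% FBS and penicillin/streptomycin, then treated with compound. Cytoplasmic vacuoles judged by optical microscopy. Time course at 4 μM, or 10 h exposure across increasing concentrations.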

The subject of data set [8] is A2780. The data set is described as follows: Antiproliferative activity against human A2780 cells assessed as reduction in cell viability after 48 hrs by MTT assay. The data set is classed as functional, cell-based. To be noted: A2780, 48 h. In outline:
as §1

Data set [9] relates to HepG2. The data set is described as follows: Induction of morphological changes in human HepG2 cells assessed as accumulation of cytoplasmic vacuoles at 40 uM after 24 hrs by optical microscopic method. The data set is classed as functional, cell-based.
Data set [10] deals with HepG2. The experiment in a line: Synergistic antiproliferative activity against human HepG2 cells assessed as combination index at 20 to 80 uM after 48 hrs in presence of 10 to 40 uM HN by MTT assay. The data set is classed as functional. To be noted: dose 20-80 µM.
Data set [11] relates to HepG2. The data set is described as follows: Synergistic antiproliferative activity against human HepG2 cells assessed as combination index after 48 hrs in presence BBR by MTT assay. The data set is classed as functional.
A short description of data set [12]: Drug uptake in human HepG2 cells mitochondria at 5 uM after 12 hrs by HPLC analysis. The data set is classed as ADME. Particulars: hepg2, 12 h. In outline: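 HepG2 cells given 5 μM for 12 h, then homogenized in mitochondrial extraction reagent. Spun at 600 g, 4 °C, 10 min; supernatant spun again at 11000 g, 4 °C, 10 min, and the pellet taken as mitochondria. Drug content by HPLC on a C18 column with methanol–0.1% acetic acid (80:20), detection at 265 nm. Run thrice.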

Data set [13] relates to HepG2. The data set is described as follows: Induction of morphological changes in human HepG2 cells assessed as accumulation of cytoplasmic vacuoles >30 uM after 24 hrs by optical microscopic method. Particulars: dose microM >30, time 24.0 hrs. The data set is classed as functional, cell-based.
In data set [14] the test system is HepG2. The data set is described as follows: Synergistic antiproliferative activity against human HepG2 cells assessed as combination index after 48 hrs in presence HN by MTT assay. The data set is classed as functional.

Regarding `C=CCc1ccc(O)c(-c2ccc(OCCCc3c4[n+](cc5c(OC)c(OC)ccc35)CCc3cc5c(cc3-4)OCO5)c(CC=C)c2)c1`, the IC50 in data set [1] was 2.19 µM; in [2] it was 3.56 µM; in data set [3], 3.25 µM; in data set [4] it was 1.17 µM; in [5] it was more than 5 µM; in data set [6], 6.02 µM. Further, the IC50 in data set [8] came to 1.56 µM. Moreover, the outcome in data set [7] was Active.
In the case of `C=CCc1ccc(OCCCCCc2c3[n+](cc4c(OC)c(OC)ccc24)CCc2cc4c(cc2-3)OCO4)c(-c2ccc(O)c(CC=C)c2)c1`, the IC50 is 2.32 µM in data set [1]; 3.04 µM in data set [2]; 2.9 µM in data set [3]; 1.59 µM in data set [4]; more than 5 µM in data set [5]; 3.24 µM in data set [6]. Besides, in data set [8], the IC50 came out at 1.59 µM. Moreover, the result in data set [7] was Active.
Take `C=CCc1ccc(OCCC)c(-c2ccc(O)c(CC=C)c2)c1`: the 50% inhibitory concentration (IC50) turned out to be 15.5 µM in data set [1]; 22.4 µM in [2]; 14.7 µM in [3]; 17 µM in data set [4]; 26.4 µM in [5]; 15.9 µM in data set [6]. Further, the IC50 in data set [8] worked out at 14.7 µM.
`C=CCc1ccc(OCCCc2c3[n+](cc4c(OC)c(OC)ccc24)CCc2cc4c(cc2-3)OCO4)c(-c2ccc(O)c(CC=C)c2)c1`: the IC50 in data set [1] was 3.71 µM; in data set [2] it was 5.21 µM; in data set [3] it was more than 5 µM; in data set [4], 2.26 µM; in [5] it was more than 5 µM; in data set [6], more than 5 µM. Also, the IC50 in data set [8] was determined as 3.03 µM. Moreover, in [7], the result was Active.
With `COc1ccc2cc3[n+](cc2c1OC)CCc1cc2c(cc1-3)OCO2.[Cl-]` [BERBERINE CHLORIDE], the IC50 in [1] is more than 50 µM; in data set [2] it was more than 50 µM; in [3], more than 50 µM; in [4] it was 31.7 µM; in data set [5], more than 50 µM; in data set [6] it was more than 50 µM. Moreover, the half-inhibitory concentration (IC50) in data set [8] was more than 50 µM. In [9], the result was inactive. Also, in data set [10], the CI is on record as more than 1.
Regarding `C=CCc1ccc(OCCC)c(-c2ccc(OCCCCCc3c4[n+](cc5c(OC)c(OC)ccc35)CCc3cc5c(cc3-4)OCO5)c(CC=C)c2)c1`, the half-inhibitory concentration (IC50) in [1] turned out to be 0.95 µM; in data set [2], 3.05 µM; in [3], 1.25 µM; in [4] it was 1.22 µM; in [5] it was 1.95 µM; in data set [6], 1.69 µM. Besides, the IC50 in data set [8] came to 1.41 µM. For the same compound, in data set [7], the result was Active.
In the case of `COc1cccc2c1C(=O)c1c(O)c3c(c(O)c1C2=O)C[C@@](O)(C(=O)CO)C[C@@H]3O[C@H]1C[C@H](N)[C@H](O)[C@H](C)O1` [DOXORUBICIN], the half-maximal inhibitory concentration (IC50) was found to be 0.67 µM in [1]; 2.24 µM in data set [2]; 3.08 µM in data set [3]; 0.93 µM in data set [4]; 5.92 µM in data set [5]; 1.73 µM in [6]. The IC50 in data set [8] was 0.71 µM.
Regarding `C=CCc1ccc(OCCCCCCCCc2c3[n+](cc4c(OC)c(OC)ccc24)CCc2cc4c(cc2-3)OCO4)c(-c2ccc(O)c(CC=C)c2)c1`, the half-maximal inhibitory concentration (IC50) came out at 1.27 µM in data set [1]; 5.77 µM in data set [2]; 2.09 µM in data set [3]; 2 µM in data set [4]; 2.54 µM in [5]; 2.48 µM in data set [6]. Moreover, the IC50 in data set [8] is 1.97 µM. Moreover, in data set [7], the outcome was Active.
Consider `C=CCc1ccc(O)c(-c2ccc(OCCCCC)c(CC=C)c2)c1`, for which the IC50 in data set [1] was found to be 19.2 µM. Further, in [11], the CI is 0.79.
On to `C=CCc1ccc(O)c(-c2ccc(O)c(CC=C)c2)c1` [HONOKIOL], for which the IC50 in data set [1] amounted to 23.9 µM; in data set [2], 25.5 µM; in [3], 38 µM; in [4], 29 µM; in data set [5] it was 31.6 µM; in [6] it was 31.2 µM. Also, the IC50 in data set [8] was 31.6 µM. The compound also registered a Drug uptake in data set [12] of 17.8 µM. The result in data set [13] was Active.
Turning to `C=CCc1ccc(O)c(-c2ccc(OC)c(CC=C)c2)c1` [METHYLHONOKIOL], the 50% inhibitory concentration (IC50) stood at 17.5 µM in [1]; 23.9 µM in data set [2]; 22 µM in data set [3]; 17.9 µM in data set [4]; 21.1 µM in [5]; 16.7 µM in data set [6]. Further, the concentration for half-maximal inhibition (IC50) in data set [8] turned out to be 14.7 µM.
For the compound `C=CCc1ccc(OC)c(-c2ccc(OCCCCCc3c4[n+](cc5c(OC)c(OC)ccc35)CCc3cc5c(cc3-4)OCO5)c(CC=C)c2)c1`, the 50% inhibitory concentration (IC50) in [1] stood at 1.05 µM; in data set [2] it was 3.43 µM; in data set [3] it was 1.33 µM; in [4] it was 0.99 µM; in data set [5], 1.64 µM; in data set [6] it was 1.73 µM. Further, the concentration for half-maximal inhibition (IC50) in data set [8] was 1.17 µM. In [7], the result was Active.
Take `CCCCCc1c2[n+](cc3c(OC)c(OC)ccc13)CCc1cc3c(cc1-2)OCO3.[I-]`: the IC50 in data set [1] worked out at 29.3 µM. For the same compound, in data set [9], the outcome was Active. The CI in [14] was determined as 0.79.
As to `C=CCc1ccc(OCCCCCc2c3[n+](cc4c(OC)c(OC)ccc24)CCc2cc4c(cc2-3)OCO4)c(-c2ccc(OC)c(CC=C)c2)c1`, the IC50 in data set [1] worked out at 1.04 µM; in [2], 2.97 µM; in data set [3] it was 1.71 µM; in data set [4] it was 1.12 µM; in [5], 1.56 µM; in data set [6] it was 2.96 µM. The IC50 in data set [8] was found to be 1.36 µM. Also, the result in [7] was Active.
On to `C=CCc1ccc(O)c(-c2ccc(OCCCCCCCCc3c4[n+](cc5c(OC)c(OC)ccc35)CCc3cc5c(cc3-4)OCO5)c(CC=C)c2)c1`, for which the IC50 in data set [1] was determined as 0.77 µM; in data set [2], 4.82 µM; in data set [3], 1.84 µM; in data set [4], 1.74 µM; in [5], 2.89 µM; in data set [6], 2.09 µM. Moreover, the half-maximal inhibitory concentration (IC50) in data set [8] turned out to be 1.52 µM. The outcome in data set [7] was Active.
For `C=CCc1ccc(OCCCCCc2c3[n+](cc4c(OC)c(OC)ccc24)CCc2cc4c(cc2-3)OCO4)c(-c2ccc(OCCC)c(CC=C)c2)c1`, the concentration for half-maximal inhibition (IC50) in data set [1] stood at 0.92 µM; in data set [2] it was 3.62 µM; in [3] it was 1.66 µM; in data set [4] it was 1.43 µM; in data set [5], 2.39 µM; in data set [6] it was 2.56 µM. Moreover, the IC50 in data set [8] is 1.68 µM. In addition, the result in data set [7] was Active.
For `C=CCc1ccc(OC)c(-c2ccc(O)c(CC=C)c2)c1`, the IC50 in [1] was 29.7 µM; in data set [2], 35.3 µM; in data set [3] it was more than 30 µM; in data set [4], 24.8 µM; in [5], 35.4 µM; in data set [6], 16.4 µM. Also, the 50% inhibitory concentration (IC50) in data set [8] came out at 24.7 µM.
Regarding `C=CCc1ccc(O)c(-c2ccc(OCCC)c(CC=C)c2)c1`, the half-maximal inhibitory concentration (IC50) in [1] is 19.1 µM; in data set [2] it was 27.8 µM; in data set [3], 21 µM; in [4] it was 21.1 µM; in data set [5], 26.5 µM; in data set [6], 17.8 µM. For the same compound, the half-maximal inhibitory concentration (IC50) in data set [8] is 14.7 µM.

For the origin of these results see ChEMBL document CHEMBL4673249, “Anticancer Effects of Honokiol via Mitochondrial Dysfunction Are Strongly Enhanced by the Mitochondria-Targeting Carrier Berberine” (J Med Chem, 2020).
